Data taken from ChEMBL document CHEMBL4219038, “1-Thiazol-2-yl-N-3-methyl-1H-pyrozole-5-carboxylic acid derivatives as antitumor agents” (Bioorg Med Chem Lett, 2017).
Active and inactive are the calls of the source. The calls are words filed in the database; no cut-off is given here.

What follows are compounds tested on BJAB (assay: Antiproliferative activity against human BJAB cells after 4 days). Conditions: Homo sapiens, BJAB, 96 h.
Type: functional, cell-based

| Structure (SMILES) | IC50 |
| --- | --- |
| O=C(O)/C(Cc1ccccc1[N+](=O)[O-])=N\Nc1nc(-c2ccc(Cl)c(Cl)c2)cs1 | 20 µM |

Same assay, conditions: Homo sapiens, BJAB, 96 h; read-out: EC50

| Structure (SMILES) | EC50 |
| --- | --- |
| CNc1cc(-c2c(C)nn(-c3nc(-c4ccc(Cl)c(Cl)c4)c(SC(C)C)s3)c2C(=O)O)ccn1 | 18 µM |
| Cc1ccc(-c2c(C)nn(-c3nc(-c4ccc(Cl)c(Cl)c4)c(SC(C)C)s3)c2C(=O)O)cc1 | 3.8 µM |
| Cc1nn(-c2nc(-c3ccc(Cl)c(Cl)c3)c(SC(C)C)s2)c(C(=O)O)c1-c1cccc(F)c1 | 0.9 µM |
| Cc1nn(-c2nc(-c3ccc(Cl)c(Cl)c3)c(SC(C)C)s2)c(C(=O)O)c1-c1cncnc1 | 22 µM |
| Cc1cc(C#N)cc(-c2c(C)nn(-c3nc(-c4ccc(Cl)c(Cl)c4)c(SC(C)C)s3)c2C(=O)O)c1 | 4.8 µM |
| Cc1cc(-c2c(C)nn(-c3nc(-c4ccc(Cl)c(Cl)c4)c(SC(C)C)s3)c2C(=O)O)cc(C)n1 | 0.58 µM |
| Cc1nn(-c2nc(-c3ccc(Cl)c(Cl)c3)c(SC(C)C)s2)c(C(=O)O)c1-c1cnn(C)c1 | 6.8 µM |
| Cc1nn(-c2nc(-c3ccc(Cl)c(Cl)c3)c(SC(C)C)s2)c(C(=O)O)c1Cc1ccccc1[N+](=O)[O-] | 20 µM |
| COc1ccc(C)cc1-c1c(C)nn(-c2nc(-c3ccc(Cl)c(Cl)c3)c(SC(C)C)s2)c1C(=O)O | 9.5 µM |
| Cc1nn(-c2nc(-c3ccc(Cl)c(Cl)c3)c(SC(C)C)s2)c(C(=O)O)c1-c1cnccn1 | 14 µM |
| Cc1nn(-c2nc(-c3ccc(Cl)c(Cl)c3)c(SC(C)C)s2)c(C(=O)O)c1-c1ccc(C(F)(F)F)cc1 | 3.5 µM |
| Cc1cc(C)cc(-c2c(C)nn(-c3nc(-c4ccc(Cl)c(Cl)c4)c(SC(C)C)s3)c2C(=O)O)c1 | 2.7 µM |
| COc1cncc(-c2c(C)nn(-c3nc(-c4ccc(Cl)c(Cl)c4)c(SC(C)C)s3)c2C(=O)O)c1 | 21 µM |
| Cc1nn(-c2nc(-c3ccc(Cl)c(Cl)c3)c(SC(C)C)s2)c(C(=O)O)c1-c1cncc(C#N)c1 | 20 µM |
| Cc1nn(-c2nc(-c3ccc(Cl)c(Cl)c3)c(SC(C)C)s2)c(C(=O)O)c1-c1cccnc1 | 12 µM |
| COc1cc(C#N)cc(-c2c(C)nn(-c3nc(-c4ccc(Cl)c(Cl)c4)c(SC(C)C)s3)c2C(=O)O)c1 | 5.2 µM |
| Cc1nn(-c2nc(-c3ccc(Cl)c(Cl)c3)c(SC(C)C)s2)c(C(=O)O)c1-c1ccccc1Cl | 13.1 µM |
| COc1cc(Cl)cc(-c2c(C)nn(-c3nc(-c4ccc(Cl)c(Cl)c4)c(SC(C)C)s3)c2C(=O)O)c1 | 0.76 µM |
| Cc1nn(-c2nc(-c3ccc(Cl)c(Cl)c3)c(SC(C)C)s2)c(C(=O)O)c1-c1cccc(Cl)c1 | 13.6 µM |
| Cc1nn(-c2nc(-c3ccc(Cl)c(Cl)c3)c(SC(C)C)s2)c(C(=O)O)c1-c1ccccc1[N+](=O)[O-] | 4.7 µM |
| COc1cc(-c2c(C)nn(-c3nc(-c4ccc(Cl)c(Cl)c4)c(SC(C)C)s3)c2C(=O)O)cc(C(F)(F)F)c1 | 1.38 µM |

| Structure (SMILES) | EC50 |
| --- | --- |
| Cc1nn(-c2nc(-c3ccc(Cl)c(Cl)c3)c(SC(C)C)s2)c(C(=O)O)c1-c1ccc(Cl)cc1 | 2.5 µM |
| Cc1nn(-c2nc(-c3ccc(Cl)c(Cl)c3)c(SC(C)C)s2)c(C(=O)O)c1-c1cccc(C(F)(F)F)c1 | 22 µM |
| Cc1cc(Cl)cc(-c2c(C)nn(-c3nc(-c4ccc(Cl)c(Cl)c4)c(SC(C)C)s3)c2C(=O)O)c1 | 0.663 µM |
| CCSc1sc(-n2nc(C)c(Cc3ccccc3[N+](=O)[O-])c2C(=O)OC)nc1-c1ccc(Cl)c(Cl)c1 | 106 µM |
| CCOc1ncccc1-c1c(C)nn(-c2nc(-c3ccc(Cl)c(Cl)c3)c(SC(C)C)s2)c1C(=O)O | 11 µM |
| Cc1nn(-c2nc(-c3ccc(Cl)c(Cl)c3)c(SC(C)C)s2)c(C(=O)O)c1-c1cc(C#N)cc(C(F)(F)F)c1 | 3.6 µM |
| CC(=O)Nc1ccc(-c2c(C)nn(-c3nc(-c4ccc(Cl)c(Cl)c4)c(SC(C)C)s3)c2C(=O)O)cc1 | 139 µM |
| COc1ccc(-c2c(C)nn(-c3nc(-c4ccc(Cl)c(Cl)c4)c(SC(C)C)s3)c2C(=O)O)cc1 | 2.1 µM |
| Cc1ccccc1-c1c(C)nn(-c2nc(-c3ccc(Cl)c(Cl)c3)c(SC(C)C)s2)c1C(=O)O | 5.5 µM |
| COC(=O)c1c(Cc2ccccc2[N+](=O)[O-])c(C)nn1-c1nc(-c2ccc(Cl)c(Cl)c2)c(SC(C)C)s1 | 93 µM |
| Cc1cccc(-c2c(C)nn(-c3nc(-c4ccc(Cl)c(Cl)c4)c(SC(C)C)s3)c2C(=O)O)c1 | 17 µM |
| COC(=O)c1c(Cc2ccccc2[N+](=O)[O-])c(C)nn1-c1nc(-c2ccc(Cl)c(Cl)c2)cs1 | 377 µM |
| COc1cccc(-c2c(C)nn(-c3nc(-c4ccc(Cl)c(Cl)c4)c(SC(C)C)s3)c2C(=O)O)c1 | 14 µM |
| Cc1nn(-c2nc(-c3ccc(Cl)c(Cl)c3)c(SC(C)C)s2)c(C(=O)O)c1-c1cccc(Cl)c1C | 5.1 µM |
| Cc1nn(-c2nc(-c3ccc(Cl)c(Cl)c3)c(SC(C)C)s2)c(C(=O)O)c1-c1ccccc1 | 3 to 3.4 µM |
| COc1ccccc1-c1c(C)nn(-c2nc(-c3ccc(Cl)c(Cl)c3)c(SC(C)C)s2)c1C(=O)O | 14.7 µM |
| Cc1nn(-c2nc(-c3ccc(Cl)c(Cl)c3)c(SC(C)C)s2)c(C(=O)O)c1-c1ccccc1C(F)(F)F | 5.2 µM |
| Cc1nn(-c2nc(-c3ccc(Cl)c(Cl)c3)c(SC(C)C)s2)c(C(=O)O)c1-c1cc(C(F)(F)F)cc(C(F)(F)F)c1 | 1.8 µM |
| Cc1nn(-c2nc(-c3ccc(Cl)c(Cl)c3)c(SC(C)C)s2)c(C(=O)O)c1-c1ccncc1 | 5.9 µM |
| CCSc1sc(-n2nc(C)c(Cc3ccccc3[N+](=O)[O-])c2C(=O)O)nc1-c1ccc(Cl)c(Cl)c1 | 59 µM |

Same assay, conditions: bjab

| Structure (SMILES) | EC50 |
| --- | --- |
| Cc1nn(-c2nc(-c3ccc4nccn4c3)c(SC(C)C)s2)c(C(=O)O)c1-c1cc(Cl)cc(Cl)c1 | Not Active |
| Cc1nn(-c2nc(-c3cccnc3)c(SC(C)C)s2)c(C(=O)O)c1-c1cc(Cl)cc(Cl)c1 | Not Active |

Each compound was assayed on HCT-116 (assay: Cell cycle arrest in human HCT116 cells assessed as reduction in cell levels at S/G2 phase at 0.001 to 10 uM after 24 hrs by EdU-staining based high content imaging analysis). Conditions: not given.
Type: functional
Method in brief: (§1)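 HCT-116 cells plated on poly-lysine-coated plates overnight, then treated 24 h with compound (DMSO stock diluted into McCoy's medium with 10% FBS). EdU labelling of newly synthesized DNA, 4% formaldehyde fixation, then high-content imaging in three fluorescent channels for total cell count, DNA content and S-phase cells. Means of three biological replicates, SEM.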

| Structure (SMILES) | Activity |
| --- | --- |
| CC(=O)Nc1ccc(-c2c(C)nn(-c3nc(-c4ccc(Cl)c(Cl)c4)c(SC(C)C)s3)c2C(=O)O)cc1 | inactive |

What follows are compounds tested on HCT-116 (assay: Cell cycle arrest in human HCT116 cells assessed as reduction in cell levels at M-phase at 0.001 to 10 uM after 24 hrs by EdU-staining based high content imaging analysis). Conditions: not given.
Type: functional
Method in brief: as §1

| Structure (SMILES) | Activity |
| --- | --- |
| CC(=O)Nc1ccc(-c2c(C)nn(-c3nc(-c4ccc(Cl)c(Cl)c4)c(SC(C)C)s3)c2C(=O)O)cc1 | inactive |

What follows are compounds tested on HCT-116 (assay: Cell cycle arrest in human HCT116 cells assessed as reduction in cell levels at S-phase at 0.001 to 10 uM after 24 hrs EdU-staining based high content imaging analysis). Conditions: not given.
Type: functional
Method in brief: as §1

| Structure (SMILES) | Activity |
| --- | --- |
| Cc1nn(-c2nc(-c3ccc(Cl)c(Cl)c3)c(SC(C)C)s2)c(C(=O)O)c1-c1cnccn1 | Active |
| CC(=O)Nc1ccc(-c2c(C)nn(-c3nc(-c4ccc(Cl)c(Cl)c4)c(SC(C)C)s3)c2C(=O)O)cc1 | inactive |

What follows are compounds tested on HCT-116 (assay: Cell cycle arrest in human HCT116 cells assessed as accumulation at G0/G1 phase at 0.001 to 10 uM after 24 hrs by EdU-staining based high content imaging analysis). Conditions: not given.
Type: functional
Method in brief: as §1

| Structure (SMILES) | Activity |
| --- | --- |
| CC(=O)Nc1ccc(-c2c(C)nn(-c3nc(-c4ccc(Cl)c(Cl)c4)c(SC(C)C)s3)c2C(=O)O)cc1 | inactive |
